≈ marks a conversion by molar mass, not a printed value.
Columns and labels:
Assay type in all cases: functional
[1] = test system: Staphylococcus epidermidis; assay: Antibacterial activity against Staphylococcus epidermidis ATCC 12228 after 16-20 hrs by microdilution broth method
Summary of the method: (§1)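 CLSI broth microdilution with test agents as hydrochloride salts (HPLC purity over 98%), twofold dilutions in 96-well trays. Actively growing broth cultures were diluted to McFarland 0.5 for the inoculum. Trays were covered and incubated at 37 °C for 16–20 h. MIC (µg/mL) was the lowest concentration without visible growth; triplicate runs.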

[2] = test system: Staphylococcus epidermidis; assay: Antibacterial activity against Staphylococcus epidermidis 07-9 clinical isolate expressing APH(30)-IIIa after 16-20 hrs by microdilution broth method
Summary of the method: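 Clinical isolate from a Beijing Friendship Hospital patient (2007), with aph(3′)-IIIa confirmed by PCR. CLSI broth microdilution with hydrochloride salts in twofold dilutions, inoculum from actively growing culture at McFarland 0.5, 37 °C for 16–20 h in covered trays. MIC (µg/mL) was the lowest concentration inhibiting visible growth; triplicate runs.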

[3] = test system: Escherichia coli; assay: Antibacterial activity against Escherichia coli ATCC 35218 after 16-20 hrs by microdilution broth method; summary of the method: as §1
[4] = test system: Mortierella alpina; assay: Antibacterial activity against Mortierella alpina ATCC 32221 after 16-20 hrs by microdilution broth method
[5] = test system: Escherichia coli; assay: Antibacterial activity against Escherichia coli ATCC 25922 after 16-20 hrs by microdilution broth method; summary of the method: as §1
[6] = test system: Staphylococcus aureus; assay: Antibacterial activity against Staphylococcus aureus ATCC 29213 after 16-20 hrs by microdilution broth method; summary of the method: as §1
[7] = test system: Staphylococcus aureus; assay: Antibacterial activity against methicillin-resistant Staphylococcus aureus ATCC 33591 after 16-20 hrs by microdilution broth method
Summary of the method: (§2)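 CLSI broth microdilution on hydrochloride salts (HPLC purity over 98%). Actively growing broth cultures were adjusted to McFarland 0.5 and added to 2-fold drug dilutions to give a final inoculum of […]. Trays were covered and incubated at 37 °C for 16–20 h. MIC ([…]) was taken as the lowest concentration preventing visible growth. Tests were run in triplicate.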

[8] = test system: Enterococcus faecalis; assay: Antibacterial activity against Enterococcus faecalis ATCC 29212 after 16-20 hrs by microdilution broth method; summary of the method: as §1
[9] = test system: Staphylococcus epidermidis; assay: Antibacterial activity against methicillin-resistant isolate Staphylococcus epidermidis 08-18 after 16-20 hrs by microdilution broth method; summary of the method: as §2
[10] = test system: Escherichia coli; assay: Antibacterial activity against Escherichia coli BL21 expressing pET29a engineering strain expressing APH(30)-Ia after 16-20 hrs by microdilution broth method; summary of the method: as §2
[11] = test system: Pseudomonas aeruginosa; assay: Antibacterial activity against Pseudomonas aeruginosa ATCC 27853 after 16-20 hrs by microdilution broth method; summary of the method: as §1
[12] = test system: Klebsiella pneumoniae; assay: Antibacterial activity against Klebsiella pneumoniae ATCC 700603 after 16-20 hrs by microdilution broth method; summary of the method: as §1

SMILES	MIC [1] [µg/mL]	MIC [2] [µg/mL]	MIC [3] [µg/mL]	MIC [4] [µg/mL]	MIC [5] [µg/mL]	MIC [6] [µg/mL]	MIC [7] [µg/mL]	MIC [8] [µg/mL]	MIC [9] [µg/mL]	MIC [10] [µg/mL]	MIC [11] [µg/mL]	MIC [12] [µg/mL]
NC[C@H]1O[C@H](O[C@H]2[C@H](O)[C@@H](O[C@H]3O[C@H](CO)[C@@H](O)[C@H](N)[C@H]3O)[C@H](N)C[C@@H]2N)[C@H](N)[C@@H](O)[C@@H]1NC(=O)C1CCCCC1	0.25 (≈ 0.422 µM)	> 128	2 (≈ 3.37 µM)	> 128	2 (≈ 3.37 µM)	1 (≈ 1.69 µM)	4 (≈ 6.75 µM)	64 (≈ 108 µM)	1 (≈ 1.69 µM)	64 (≈ 108 µM)	8 (≈ 13.5 µM)	32 (≈ 54 µM)
CN(C)[C@H]1[C@H](O)[C@@H](N)[C@@H](O[C@H]2[C@H](O)[C@@H](O[C@H]3O[C@H](CO)[C@@H](O)[C@H](N)[C@H]3O)[C@H](N)C[C@@H]2N)O[C@@H]1CN	16 (≈ 31.3 µM)	> 128	64 (≈ 125 µM)	> 128	128 (≈ 251 µM)	32 (≈ 62.7 µM)	> 128	> 128	32 (≈ 62.7 µM)	> 128	> 128	64 (≈ 125 µM)
CC(=O)N[C@H]1[C@H](O)[C@@H](N)[C@@H](O[C@H]2[C@H](O)[C@@H](O[C@H]3O[C@H](CO)[C@@H](O)[C@H](N)[C@H]3O)[C@H](N)C[C@@H]2N)O[C@@H]1CN	0.5 (≈ 0.953 µM)	> 128	8 (≈ 15.3 µM)	> 128	2 (≈ 3.81 µM)	2 (≈ 3.81 µM)	16 (≈ 30.5 µM)	> 128	2 (≈ 3.81 µM)	128 (≈ 244 µM)	4 (≈ 7.63 µM)	2 (≈ 3.81 µM)
NCCCC(=O)N[C@H]1[C@H](O)[C@@H](N)[C@@H](O[C@H]2[C@H](O)[C@@H](O[C@H]3O[C@H](CO)[C@@H](O)[C@H](N)[C@H]3O)[C@H](N)C[C@@H]2N)O[C@@H]1CN	< 0.06	32 (≈ 56.4 µM)	1 (≈ 1.76 µM)	> 128	1 (≈ 1.76 µM)	0.25 (≈ 0.44 µM)	2 (≈ 3.52 µM)	32 (≈ 56.4 µM)	0.25 (≈ 0.44 µM)	8 (≈ 14.1 µM)	0.5 (≈ 0.881 µM)	1 (≈ 1.76 µM)
Cc1ccccc1C(=O)NCC(=O)N[C@H]1[C@H](O)[C@@H](N)[C@@H](O[C@H]2[C@H](O)[C@@H](O[C@H]3O[C@H](CO)[C@@H](O)[C@H](N)[C@H]3O)[C@H](N)C[C@@H]2N)O[C@@H]1CN	0.5 (≈ 0.76 µM)	> 128	4 (≈ 6.08 µM)	> 128	4 (≈ 6.08 µM)	2 (≈ 3.04 µM)	64 (≈ 97.3 µM)	64 (≈ 97.3 µM)	8 (≈ 12.2 µM)	> 128	32 (≈ 48.7 µM)	64 (≈ 97.3 µM)
NC[C@H]1O[C@H](O[C@H]2[C@H](O)[C@@H](O[C@H]3O[C@H](CO)[C@@H](O)[C@H](N)[C@H]3O)[C@H](N)C[C@@H]2N)[C@H](N)[C@@H](O)[C@@H]1NC(=O)C1CCNCC1	0.25 (≈ 0.421 µM)	128 (≈ 216 µM)	2 (≈ 3.37 µM)	> 128	2 (≈ 3.37 µM)	1 (≈ 1.68 µM)	2 (≈ 3.37 µM)	128 (≈ 216 µM)	0.25 (≈ 0.421 µM)	4 (≈ 6.74 µM)	2 (≈ 3.37 µM)	8 (≈ 13.5 µM)
NC[C@H]1O[C@H](O[C@H]2[C@H](O)[C@@H](O[C@H]3O[C@H](CO)[C@@H](O)[C@H](N)[C@H]3O)[C@H](N)C[C@@H]2N)[C@H](N)[C@@H](O)[C@@H]1O [BEKANAMYCIN]	0.25 (≈ 0.517 µM)	> 128	4 (≈ 8.27 µM)	> 128	4 (≈ 8.27 µM)	1 (≈ 2.07 µM)	> 128	64 (≈ 132 µM)	32 (≈ 66.2 µM)	64 (≈ 132 µM)	64 (≈ 132 µM)	16 (≈ 33.1 µM)
NC[C@@H]1O[C@@H](O[C@H]2[C@H](O)[C@@H](O[C@H]3O[C@H](CO)[C@@H](O)[C@H](N)[C@H]3O)[C@H](N)C[C@@H]2N)[C@@H](O)[C@H](O)[C@H]1O [KANAMYCIN A]	1 (≈ 2.06 µM)	> 128	4 (≈ 8.26 µM)	> 128	2 (≈ 4.13 µM)	2 (≈ 4.13 µM)	128 (≈ 264 µM)	64 (≈ 132 µM)	8 (≈ 16.5 µM)	> 128	> 128	64 (≈ 132 µM)

— ChEMBL document CHEMBL1641447, “Rational design and synthesis of potent aminoglycoside antibiotics against resistant bacterial strains” (2011)
